NOD2-RIPK2 inh = NOD2-RIPK2 protein interaction inhibition; O43353; CHO BLA complementation NOD2-RIPK2, CCF4 ratio; hit rate 0.38% among 360,000; inhibition, % at 4.98 µM; in the data active = inhibition above about 21%;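 also: 0% = vehicle only and 100% = reference blocker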
TLR4-MyD88 BLA = inhibitors of human TLR4-MyD88 binding; HeLa CL3-4 TLR4/MyD88 BLA complementation, FRET ratio; inhibition, % at 8.4 µM; hit rate 0.18% among 200,000; in the data active = inhibition above about 25%;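 also: 0% = vehicle and 100% = reference inhibitor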
Target sequence (O00206 whole entry, looked up): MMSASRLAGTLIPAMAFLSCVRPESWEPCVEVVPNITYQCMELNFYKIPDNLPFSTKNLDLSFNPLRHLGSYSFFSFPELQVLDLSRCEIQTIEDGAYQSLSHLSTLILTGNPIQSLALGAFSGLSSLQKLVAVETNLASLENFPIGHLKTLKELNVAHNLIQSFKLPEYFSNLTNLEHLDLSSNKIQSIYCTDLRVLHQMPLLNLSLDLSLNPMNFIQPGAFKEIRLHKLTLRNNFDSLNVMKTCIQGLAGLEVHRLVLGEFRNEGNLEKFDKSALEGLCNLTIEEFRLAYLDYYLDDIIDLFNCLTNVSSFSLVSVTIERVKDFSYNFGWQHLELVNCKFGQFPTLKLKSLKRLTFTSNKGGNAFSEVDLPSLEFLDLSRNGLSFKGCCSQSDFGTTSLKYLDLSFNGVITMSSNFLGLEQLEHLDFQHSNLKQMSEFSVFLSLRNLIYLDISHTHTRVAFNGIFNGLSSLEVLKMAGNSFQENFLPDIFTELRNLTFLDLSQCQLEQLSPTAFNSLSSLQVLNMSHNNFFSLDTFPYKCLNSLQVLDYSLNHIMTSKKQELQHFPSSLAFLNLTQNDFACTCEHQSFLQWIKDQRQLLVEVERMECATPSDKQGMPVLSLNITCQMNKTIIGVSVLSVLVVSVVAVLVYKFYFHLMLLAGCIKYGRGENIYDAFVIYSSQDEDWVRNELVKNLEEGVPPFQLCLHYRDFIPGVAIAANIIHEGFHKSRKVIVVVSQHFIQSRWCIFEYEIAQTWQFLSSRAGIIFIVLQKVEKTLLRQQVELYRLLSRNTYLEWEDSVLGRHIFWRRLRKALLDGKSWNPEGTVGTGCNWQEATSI
Target sequence (Q99836 whole entry, looked up): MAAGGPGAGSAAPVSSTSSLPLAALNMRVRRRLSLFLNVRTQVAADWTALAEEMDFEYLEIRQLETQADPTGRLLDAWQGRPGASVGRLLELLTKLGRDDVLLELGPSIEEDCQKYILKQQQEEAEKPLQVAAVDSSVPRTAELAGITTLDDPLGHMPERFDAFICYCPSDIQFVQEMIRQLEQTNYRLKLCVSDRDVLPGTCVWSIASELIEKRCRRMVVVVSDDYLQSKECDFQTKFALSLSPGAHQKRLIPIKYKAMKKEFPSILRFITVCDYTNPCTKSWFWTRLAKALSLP
Dynein cargo inh = blocks dynein driven cargo transport along microtubules; hit rate 0.47% among 220,000; AID 1381; 3617.4 mouse cells, GR-EGFP nuclear translocation imaging; test concentration mostly 20 µM; stimulated with dexamethasone, 1 µM; active compounds read low; z-score, hits read low;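 active = plate z-score of nuclear minus cytoplasmic receptor signal below a set negative limit, without overly bright fluorescence or cell loss, cut at about -3.5 in these data, passing the limit was not always enough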;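 also: z-score of nuclear minus cytoplasmic ring GR-EGFP intensity difference per well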
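Buffer or medium: tet-free medium with charcoal-stripped serum / Also added: dexamethasone agonist, 1.0 µM final, for 30 min / Timing: induction 48 h, compound 1 h, agonist 30 min / Measured by: high-content fluorescence imaging after fixation / Read-out: nuclear-to-cytoplasmic GR-EGFP distribution per well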
Beta2AR agonist = agonists of human beta-2 adrenergic receptor inducing internalization; P07550; Am2.2-beta2AR cells, FAP receptor internalization, flow cytometry; response, % (no concentration beside the values); hit rate 0.43% among 340,000; AID 504454;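 active = response above a set limit, near 3 SD of response in nonfluorescent compounds, cut at about 42% in these data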
TLR9-MyD88 block = inhibitors of human TLR9-MyD88 binding. CHO BLA complementation TLR9-MyD88, CCF4 FRET ratio. inhibition, % at 4.98 µM. hit rate 0.21% among 340,000. AID 504734;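 active = inhibition above the mean over all tested compounds plus 3 SD, cut at about 21% in these data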;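 also: 0% = DMSO only wells and 100% = clavulanate BLA inhibitor control wells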
ABHD5 PLIN5 PPI = ABHD5-PLIN5 protein interaction inhibition; hit rate 0.78% among 360,000; AID 602281; Q00G26+Q8WTS1; Split G. princeps luciferase complementation, luminescence, 4 h; inhibition, % at 4 µM;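 active = inhibition above the mean inhibition across every tested compound plus 3 SD, cut at about 22% in these data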;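 also: 0% = DMSO only wells and the 100% control is not disclosed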
TLR4-MyD88 conf = confirmation of human TLR4-MyD88 binding inhibitors. shares compounds with TLR4-MyD88 BLA. inhibition, % at 8.4 µM. hit rate 50% among 350. HeLa CL3-4 BLA complementation, CCF4 FRET ratio;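 active = mean inhibition across three repeat runs above about 25% carried over from the earlier screen, limit read from the data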;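 also: plate controls were DMSO only for no effect and clavulanic acid blocking BLA at full dose for full effect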
BLA inh HeLa = inhibits beta-lactamase activity, counter-screen to TLR4-MyD88 binding inhibitors. shares compounds with TLR4-MyD88 BLA. HeLa BLA reporter, CCF4 FRET ratio. inhibition, % at 8.4 µM. hit rate 63% among 350. AID 1237;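 active = mean inhibition over three repeats above about 26% taken from the earlier screen, limit read from the data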;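 also: HeLa cells stably expressing beta-lactamase reporter as counterscreen for TLR4-MyD88 inhibitors; 0% = DMSO and 100% = clavulanic acid full inhibition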
Dynein inh conf = dynein cargo transport inhibition, confirmation | shares compounds with Dynein cargo inh | 3617.4 GR-EGFP nuclear translocation imaging, dexamethasone-induced | calls only at 20 µM | hit rate 69% among 1,000 | AID 463116;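 active = inhibition of receptor movement into the nucleus at or above a set limit in both runs, with normal cell brightness and cell count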;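 also: dexamethasone at 1 µM final in well for 30 min; nuclear minus cytoplasmic GR-EGFP mean intensity difference in channel 2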
B2AR ag CP1 = activates human beta-2 adrenergic receptor; hit rate 25% among 1,100; AID 540358; shares compounds with Beta2AR agonist; percent response (surface receptor), % at 10 µM; Am2.2-beta2AR cells, FAP surface receptor, flow cytometry; active compounds read low;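 active = surface receptor percent response at or below 58%, roughly 3 SD from nonfluorescent compounds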
FAP fluor counter = counter-screen for beta-2AR agonists: fluorescence in Am2.2 cells | shares compounds with Beta2AR agonist | FAP fluorogen flow cytometry, fluorescence counterscreen; active compounds read low | calls only at 10 µM | 1,100 tested, under 10 active | AID 588765;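 active = percent response below a set limit in fluorescence channel 1 and below 50% in channel 8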
TLR9-MyD88 conf = confirmation of human TLR9-MyD88 binding inhibitors | shares compounds with TLR9-MyD88 block | hit rate 51% among 680 | AID 540250 | CHO TLR9/MyD88 BLA complementation, CCF4 FRET ratio | inhibition, % at 4.98 µM;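 active = mean inhibition across three repeats above about 21% taken from the earlier screen, limit read from the data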;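 also: blue over green emission ratio reports constitutive TLR9 MyD88 association via BLA complementation; 0% = DMSO vehicle wells and 100% = clavulanate BLA inhibitor wells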
BLA counter-1 = beta-lactamase reporter inhibition, counter-screen artifact. shares compounds with TLR9-MyD88 block. CHO-BLA cells, CCF4 FRET ratio, BLA reporter. inhibition, % at 4.98 µM. hit rate 7% among 680;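 active = mean inhibition above a 50% cutoff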;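 also: counterscreen of TLR9-MyD88 hits on CMV-driven BLA in CHO-K1 cells; 0% = DMSO alone and 100% = clavulanate blocking BLA; higher means less blue over green ratio so more BLA blockade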
TLR9 CHO tox = counter-screen for TLR9-MyD88 inhibitors: cytotoxicity in CHO cells; shares compounds with TLR9-MyD88 block; luminescence; inhibition, % at 4.98 µM; hit rate 39% among 680; in the data active = inhibition above about 11%
NOD2 RIPK2 conf = NOD2-RIPK2 interaction inhibition confirmed | AID 624370 | inhibition, % at 4.98 µM | hit rate 70% among 1,200 | CHO cells, NOD2-RIPK2 BLA complementation, CCF4 FRET | shares compounds with NOD2-RIPK2 inh;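 active = mean inhibition across replicates above a set limit taken from the earlier primary screen, cut at about 21% in these data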;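 also: 0% = DMSO-only wells and the high end = clavulanate BLA-blocked wells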
BLA counter-2 = hits BLA reporter in NOD2-RIPK2 inhibitor counterscreen | shares compounds with NOD2-RIPK2 inh | CHO BLA reporter, CCF4 FRET ratio | inhibition, % at 4.98 µM | hit rate 57% among 1,200 | AID 624371;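 active = mean inhibition above the low-control mean inhibition plus three low-control SD, cut at about 11% in these data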;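 also: 0% = DMSO only wells and 100% = clavulanate high control wells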
Active calls of the source: *. Compounds with a hit are over-represented: about 1.6% of the library has one in this group of screens.

For Cn1c(SCC(=O)N/N=C/C=C/c2ccco2)nc2ccccc21 the results were NOD2-RIPK2 inh 3, TLR4-MyD88 BLA -8, Dynein cargo inh -0.29, Beta2AR agonist -12, TLR9-MyD88 block -7, ABHD5 PLIN5 PPI 9, B2AR ag CP1 98 and FAP fluor counter inactive.
For COc1ccc(C(CC(=O)O)c2ccc3c(c2)OCO3)cc1 (configuration not stated) the results were NOD2-RIPK2 inh -3, Beta2AR agonist -1, TLR9-MyD88 block 6 and ABHD5 PLIN5 PPI -2.
For COCc1c(C(=O)NCC(c2ccco2)N2CCCC2)oc2ccccc12 (configuration not stated) the results were NOD2-RIPK2 inh -7, TLR9-MyD88 block -2 and ABHD5 PLIN5 PPI -3.
For Cc1[nH]c2ccccc2c1/C=C/C(=O)c1ccccc1 the results were NOD2-RIPK2 inh 44*, TLR4-MyD88 BLA 27*, Dynein cargo inh 1.3, Beta2AR agonist -20, TLR9-MyD88 block 40*, ABHD5 PLIN5 PPI 4, TLR4-MyD88 conf 27*, BLA inh HeLa 49*, TLR9-MyD88 conf 21, BLA counter-1 22, TLR9 CHO tox 1, NOD2 RIPK2 conf 43* and BLA counter-2 49*.
CCOC(=O)c1c(-c2ccc(C)o2)csc1N was read as NOD2-RIPK2 inh 3, TLR4-MyD88 BLA 7, Dynein cargo inh -1.2, Beta2AR agonist 0, TLR9-MyD88 block -4 and ABHD5 PLIN5 PPI 1.
N#Cc1ccc(/C=C\c2nccc3c2[nH]c2ccccc23)cc1 was read as NOD2-RIPK2 inh 26*, TLR4-MyD88 BLA 33*, Dynein cargo inh -0.18, Beta2AR agonist 28, TLR9-MyD88 block 21*, ABHD5 PLIN5 PPI 2, TLR4-MyD88 conf 18, BLA inh HeLa 54*, TLR9-MyD88 conf 18, BLA counter-1 36, TLR9 CHO tox 13*, NOD2 RIPK2 conf 37* and BLA counter-2 56*.
CCN1CCN(c2ccc(NC(=O)c3ccc([N+](=O)[O-])o3)cc2Cl)CC1 was read as NOD2-RIPK2 inh 31*, TLR4-MyD88 BLA 30*, Dynein cargo inh -4.2*, Beta2AR agonist 63*, TLR9-MyD88 block 12, ABHD5 PLIN5 PPI 0, TLR4-MyD88 conf 20, BLA inh HeLa 5, Dynein inh conf active, B2AR ag CP1 13*, FAP fluor counter inactive, NOD2 RIPK2 conf 25* and BLA counter-2 16*.

High-throughput results (PubChem)
